Assays:
Jurkat = assay: Inhibition of NF-kappaB binding to DNA in TNF-alpha-stimulated human Jurkat T cells pretreated for 1 hr before TNFalpha stimulation; assay type: cell-based
In short: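 Jurkat T cells (RPMI 1640, 10% FCS, penicillin/streptomycin) were pretreated 1 h with compound at various concentrations, then stimulated 1 h with 200 U/mL TNF-α. High-salt detergent total extracts (10-20 µg protein) were incubated 25 min at room temperature with poly(dI-dC), BSA and a 33P-labeled NF-κB oligonucleotide. The EMSA value is the lowest concentration giving complete inhibition of DNA binding. Run in duplicate.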

RAW264.7 [1] = assay: Cytotoxicity against mouse RAW264.7 cells by trypan blue exclusion method; assay type: cell-based
RAW264.7 [2] = assay: Inhibition of NF-kappaB binding to DNA in LPS-stimulated mouse RAW264.7 cells pretreated for 1 hr before LPS stimulation

Structure (SMILES) | Lowest concentration giving complete inhibition of NF-kappaB DNA binding (Jurkat) [µM] | Activity (RAW264.7 [1]) | Activity (RAW264.7 [2]) [µM]
C=C1CCC=C(C)[C@@]2(O)[C@H](OC(=O)[C@]3(C)O[C@@H]3C)[C@@H]3[C@@H](OC(=O)[C@@H]3C)[C@H]12 | 200 | – | –
C=C1C(=O)O[C@H]2/C=C(\C)CC/C=C(/C)C(=O)[C@H](OC(=O)[C@@]3(C)O[C@H]3C)[C@@H]12 | 50 | Non-toxic | 20
C=C1C(=O)O[C@H]2/C=C(\C)CC/C=C(/C)[C@@H](OC(=O)/C(C)=C/C)[C@H](O)[C@@H]12 | 100 | Non-toxic | 20
C=C1C(=O)O[C@@H]2C3O[C@]3(C)CC/C=C(\C)CC[C@@H]12 (stereo partly specified) | 20 | – | –
C=C1C(=O)O[C@@H]2[C@H]1[C@@H](OC(=O)[C@]1(C)O[C@@H]1C)C(=O)[C@@]1(C)C=CC[C@@](C)(O)[C@@H]21 | 10 | Non-toxic | 10

From ChEMBL document CHEMBL1151173, “Sesquiterpene lactones from Montanoa hibiscifolia that inhibit the transcription factor NF-kappa B” (J Nat Prod, 2004)
